Source: PubChem BioAssay (The Scripps Research Institute Molecular Screening Center)
ABHD4 inh: inhibits mouse alpha/beta hydrolase domain 4; actives 0.54% (n = 370,000); AID 720543; purified mABHD4, FP-Rh probe fluorescence polarization; Q8VD66; inhibition, % at 8.92 µM;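 active = inhibition exceeding the mean over every tested compound plus 3 SD, cut at about 30% in these data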;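 also: 0% = plate median of compound wells and 100% = S159A mutant with DMSO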
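System: mouse ABHD4 enzyme, wild type / Medium: HEPES pH 7.0, NaCl, Pluronic buffer / Reagent: FP-Rh activity-based fluorescent probe / Control set: S159A mutant high control, sample median low control / Detection: fluorescence polarization with parallel and perpendicular emission, 525/598 nm / Schedule: 45 min + 60 min at 25 °C / Compound dosing: 8.92 µM, single dose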
PAD4 FP inh: PAD4 (human) enzyme inhibition; actives 0.41% (n = 330,000); recombinant PAD4, RCA probe fluorescence polarization; AID 485272; Q9UM07; inhibition, % at 6.36 µM;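 active = percent inhibition above a cutoff equal to the mean of all tested compounds plus 3 SD, cut at about 15% in these data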;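 also: 0% = PAD4 with RCA probe and DMSO and 100% = probe without PAD4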
SIAE inh: blocks human sialic acid acetylesterase | actives 0.69% (n = 370,000) | Q9HAT2 | inhibition, % at 9.66 µM | SIAE FP-Rh probe binding, fluorescence polarization;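 active = inhibition above a cutoff: mean of compounds within the control limits plus 3 SD of those, cut at about 17% in these data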;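 also: 0% = plate median of compound wells and 100% = probe without SIAE protein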
TDP2 absorb: TDP2 (human) inhibition, absorbance primary screen; recombinant TDP2, T5PNP hydrolysis, p-nitrophenol absorbance 415 nm; inhibition, % at 12.8 µM; AID 720702; O95551; actives 0.34% (n = 370,000);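 active = inhibition above the mean of all tested compounds plus 3 SD, set per campaign, cut at about 25% in these data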;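 also: 0% = DMSO with enzyme and 100% = buffer with substrate but no TDP2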
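Assay system: Recombinant human TDP2 | Quantity: 120 nM TDP2 per well | Incubation: 2 h at 37 °C | Signal: Epi absorbance | Evaluation: Percent inhibition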
HTRA1 inhibitor: HTRA1 (human) protease inhibition. actives 0.5% (n = 340,000). inhibition, % at 5.96 µM. recombinant HTRA1, FP-rhodamine activity-based probe, fluorescence polarization. Q92743; in the data active = inhibition above about 36%;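 also: 0% = enzyme with DMSO and 100% = wells lacking enzyme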
Target sequence (Q92743 whole entry, looked up): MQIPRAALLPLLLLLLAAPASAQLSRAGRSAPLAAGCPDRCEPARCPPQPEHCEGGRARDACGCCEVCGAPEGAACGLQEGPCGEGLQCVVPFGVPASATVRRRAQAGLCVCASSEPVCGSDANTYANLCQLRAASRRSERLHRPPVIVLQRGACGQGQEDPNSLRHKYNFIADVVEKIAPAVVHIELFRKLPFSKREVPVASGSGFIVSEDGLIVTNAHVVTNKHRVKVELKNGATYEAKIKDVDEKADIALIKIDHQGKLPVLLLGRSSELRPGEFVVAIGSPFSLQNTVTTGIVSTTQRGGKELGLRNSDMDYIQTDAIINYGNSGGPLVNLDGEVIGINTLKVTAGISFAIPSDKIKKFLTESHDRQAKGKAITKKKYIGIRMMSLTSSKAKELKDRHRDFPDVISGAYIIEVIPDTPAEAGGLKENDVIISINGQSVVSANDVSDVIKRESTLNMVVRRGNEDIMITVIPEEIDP
TCR CD3 inh: blocks the human TCR-CD3 interaction. actives 0.37% (n = 360,000). TAMRA-labeled TCR probe fluorescence, biochemical. inhibition, % at 9.4 µM;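 also: recombinant mutant TCR 2C K166C tagged with TAMRA read by polarization; 0% = receptor in buffer alone and 100% = receptor with positive control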
PAD4 confirm: PAD4 (human) inhibition, confirmed | inhibition, % at 6.36 µM | recombinant PAD4, RCA probe fluorescence polarization | actives 28% (n = 1,200) | shares compounds with PAD4 FP inh;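 active = mean inhibition across replicates above the hit cutoff set by the earlier primary screen, cut at about 15% in these data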;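 also: inhibitors block active-site labeling by the probe so polarization falls; 0% = PAD4 with probe and DMSO and 100% = probe without PAD4 enzyme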
HTRA1 inh conf: HTRA1 (human) inhibition, confirmation; shares compounds with HTRA1 inhibitor; recombinant HTRA1, FP-rhodamine activity-based probe, fluorescence polarization; inhibition, % at 5.96 µM; actives 66% (n = 1,600); AID 540248;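 active = mean inhibition over three repeats above a set limit taken from the earlier primary screen, cut at about 37% in these data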;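 also: 0% = HTRA1 with DMSO and 100% = wells lacking HTRA1; inhibitors block probe binding so polarization drops and inhibition rises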
BSA TAMRA ctr: BSA probe counter-screen for TCR-CD3 inhibitors. AID 652035. TAMRA-labeled BSA probe fluorescence counterscreen. shares compounds with TCR CD3 inh. actives 10% (n = 1,200). inhibition, % at 9.4 µM; in the data active = inhibition above about 23%;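 also: 0% = buffer low control and 100% = reference high control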
TCR-CD3 conf: TCR-CD3 interaction inhibition, confirmation. shares compounds with TCR CD3 inh. TAMRA-labeled TCR probe fluorescence binding assay. inhibition, % at 9.4 µM. actives 48% (n = 1,200)
mABHD4 conf: ABHD4 (mouse) inhibition, FP confirmation; shares compounds with ABHD4 inh; inhibition, % at 8.92 µM; actives 55% (n = 1,800); purified mABHD4, FP-Rh probe fluorescence polarization;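 active = mean inhibition across replicates above the hit cutoff set in the primary screen, cut at about 30% in these data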;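 also: 0% = wild-type ABHD4 with DMSO and 100% = catalytically dead S159A mutant with DMSO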
TDP2 inh conf: confirmation of human TDP2 inhibitors; shares compounds with TDP2 absorb; recombinant human TDP2, absorbance read-out; inhibition, % at 12.8 µM; actives 22% (n = 1,100); in the data active = inhibition above about 25%;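 also: 0% = vehicle with enzyme and 100% = no enzyme buffer only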
SIAE confirm: confirmation of human SIAE inhibitors; shares compounds with SIAE inh; SIAE FP-Rh activity-based probe, fluorescence polarization; inhibition, % at 9.66 µM; actives 13% (n = 2,300);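 active = mean inhibition of the replicates above the hit cutoff set in the primary screen, cut at about 17% in these data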;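 also: 0% = SIAE with DMSO and probe and 100% = probe without SIAE; inhibitors lower polarization as more probe stays unbound to SIAE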
Numbers without * were called inactive; · = no result shown; + = active, no number. Only some compounds are listed: those with a hit (about 2% of all), similar ones and a draw of the others. Rule as the data show it, unless noted: active = inhibition above about 19%; inactive = the rest.

SMILES	ABHD4 inh	PAD4 FP inh	SIAE inh	TDP2 absorb	HTRA1 inhibitor	TCR CD3 inh	PAD4 confirm	HTRA1 inh conf	mABHD4 conf	SIAE confirm	others
c1coc(C2Nc3cccc4cccc(c34)N2)c1	·	-3	·	·	·	·	·	·	·	·
CN(C(=S)NC(=O)C12CC3CC(CC(C3)C1)C2)c1ccc(O)cc1	41*	24*	18*	19	11	17	1	·	15	1
COC(=O)[C@]12C[C@H](CC(=O)NCC34CC5CC(CC(C5)C3)C4)C(=O)N(Cc3cccc4ccccc34)C1=C[C@H](COCc1ccccc1)O[C@@H]2C	5	·	-2	-1	·	·	·	·	·	·
Cc1ccc(NC(=O)CS(=O)CC(=O)Nc2ccccc2-c2ccc(C)o2)cc1 (centres undefined)	45*	17*	33*	2	57*	86*	1	-9	-2	9	BSA TAMRA ctr=6;TCR-CD3 conf=4
COc1ccc(CNC[C@H]2O[C@@H](n3cnc4c(N)ncnc43)[C@H](O)[C@@H]2O)cc1OC	·	2	·	·	7	·	·	·	·	·
CC(=O)c1cccc(NC(=S)NC2CCCCC2)c1	5	33*	19*	1	7	-2	7	·	·	-1
CN(C)c1ccc(CN2CCC(C(=O)NC(c3ccc(Cl)cc3)c3cnccn3)CC2)cc1 (centres undefined)	-1	·	0	-2	·	0	·	·	·	·
CCOC(=O)C1CCN(S(=O)(=O)c2ccc(C)c(C(=O)NC3CCCCC3)c2)CC1	5	-1	-6	8	6	-3	·	·	·	·
Cc1ccc2cc(CN(Cc3cccs3)C(=O)c3ccco3)c3nnnn3c2c1C	·	-1	·	·	·	·	·	·	·	·
COc1ccc(CC(=O)NNC(=S)NC(=O)c2cc(OC)c(OC)c(OC)c2)cc1	5	·	1	9	3	0	·	·	·	·
Cc1ccc(OCCNC(=O)[C@H]2O[C@@H](n3cnc4c(N)ncnc43)[C@H](O)[C@@H]2O)cc1C	8	·	11	8	·	3	·	·	·	·
C=CCNC(=O)C(=O)NCC1CCCN1S(=O)(=O)c1cccs1 (centres undefined)	3	27*	20*	8	-3	5	10	·	·	5
O=C1C(Cl)=C(Nc2ccc3cn[nH]c3c2)C(=O)c2ccccc21	46*	48*	18*	4	47*	-2	15*	75*	54*	7
Cc1ncc(CSc2nc3ccccc3[nH]2)c(N)n1	2	3	-2	1	3	-2	·	·	·	·
Oc1c(Br)cc(Br)cc1CNc1cccc2cccnc12	56*	18*	32*	36*	70*	6	-2	32	-10	15	TDP2 inh conf=27*
Cc1nc2ccccc2n2c(O)c(CC(=O)O)cc12	30*	75*	18*	8	55*	16	39*	40*	74*	31*
O=C(CC1Nc2cccc3cccc(c23)NC1=O)Nc1ccc(F)cc1 (centres undefined)	29	59*	24*	5	61*	-1	3	6	·	8
O=C1CCCC/C1=C\Nc1ccc(O)cc1	54*	43*	22*	4	17	42*	5	·	13	4	BSA TAMRA ctr=-5;TCR-CD3 conf=1
Nc1cc2nc3ccccc3oc-2cc1=O	47*	28*	20*	13	30	23*	-1	·	29	7	BSA TAMRA ctr=1;TCR-CD3 conf=15
N#CCCN(CCC#N)C(=O)C1c2ccccc2Oc2ccccc21	103*	101*	67*	7	31	124*	7	·	2	3	BSA TAMRA ctr=11;TCR-CD3 conf=8
O=[N+]([O-])c1ccc2c(c1)nc1n2CCCCC1	-2	0	-4	2	4	-1	·	·	·	·
COc1ccc(/C=C/C2=CCN(Cc3ccc(OC)cc3)CC2)cc1	1	1	1	-8	·	-4	·	·	·	·
CCCCNC(=S)N/N=C/c1cccc(OCC)c1O	5	6	2	-7	17	6	·	·	·	·
O=C1C=C(Nc2cccc3cccnc23)c2ccccc2C1=O	59*	34*	19*	19	42*	14	54*	39*	25	4
N#CC(=C1C=CC(=NO)C(Cl)=C1)c1ccccc1	14	·	-18	4	·	0	·	·	·	·
SMILES	ABHD4 inh	PAD4 FP inh	SIAE inh	TDP2 absorb	HTRA1 inhibitor	TCR CD3 inh	PAD4 confirm	HTRA1 inh conf	mABHD4 conf	SIAE confirm	others
O=C(CN1CCN(C(=O)c2ccccc2)CC1)Nc1cccc(S(=O)(=O)N2CCCC2)c1	-5	·	-3	-5	-2	-10	·	·	·	·
O=C(O)c1cccc(-n2sc3ccccc3c2=O)c1	-9	56*	18*	-8	-1	-1	46*	·	·	0
COC(=O)/C(=C/Nc1ccc(O)cc1)[N+](=O)[O-]	94*	68*	25*	7	45*	99*	2	4	-1	-3	BSA TAMRA ctr=3;TCR-CD3 conf=-1
CC1=NN(c2ccc(C(=O)O)c(N)c2)C(=O)C1	18	25*	18*	15	4	0	17*	·	·	3
S=C(NNC(=S)Nc1ccc(Cl)cc1)NNc1ccccc1	4	·	8	11	22	-1	·	·	·	·
Cc1cc(N)ccc1-n1c(C)ccc1C	147*	90*	54*	12	102*	152*	-1	13	·	3	BSA TAMRA ctr=6;TCR-CD3 conf=0
O=C(c1ccco1)[C@@H]1[C@@H]2C(=O)N(c3ccc(Br)cc3)C(=O)[C@@H]2C2c3ccccc3C=CN21 (some centres undefined)	-14	·	-16	7	-4	8	·	·	·	·
CCC(CNc1cc(OC)cc2cccnc12)NC1CCCCC1 (centres undefined)	89*	90*	48*	79*	21	126*	14	·	26	12	BSA TAMRA ctr=17;TCR-CD3 conf=14;TDP2 inh conf=25*
Cc1cc2c(N)cccc2nn1	168*	120*	142*	77*	101*	+	-2	5	116*	65*	TDP2 inh conf=57*
Cn1cccc1C(=O)N1CCN(S(=O)(=O)c2ccc(Br)s2)CC1	2	·	0	10	·	·	·	·	·	·
C[C@@H]1C[C@H]2[C@@H](C)C(=O)N3[C@H](c4ccccc4)[C@H](C)C[C@H]3[C@@H](C)C(=O)N2[C@@H]1c1ccccc1	11	·	-4	0	·	·	·	·	·	·
